In ChEMBL document CHEMBL2021883, “Amino acid, dipeptide and pseudodipeptide conjugates of ring-substituted 8-aminoquinolines: synthesis and evaluation of anti-infective, β-haematin inhibition and cytotoxic activities” (Eur J Med Chem, 2012):
Values after ≈ are worked out from the molar mass of the structure shown. Active and inactive are the calls of the source. Unless noted, no cut-off for these calls is given here.

Experiments:
Plasmodium falciparum [1] = test: Antimalarial activity against chloroquine-sensitive Plasmodium falciparum D6 assessed as plasmodial LDH activity; format: functional, organism-based; conditions: Plasmodium falciparum, D6; read-out: IC50
Plasmodium falciparum [2] = test: Antimalarial activity against chloroquine-resistant Plasmodium falciparum W2 assessed as plasmodial LDH activity; format: functional, organism-based; conditions: Plasmodium falciparum, W2; read-out: IC50
Vero = test: Cytotoxicity against african green monkey Vero cells upto 23.8 […] by neutral dye assay; format: cell-based, Chlorocebus sabaeus
Procedure, shortened: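 Vero monkey kidney cells were exposed to compound up to a highest concentration of 23.8, with viability read by neutral red uptake.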

[3] = Inhibition of beta-hematin formation; format: functional
Leishmania donovani = test: Antileishmanial activity against Leishmania donovani promastigote by Alamar Blue assay; format: functional, organism-based
[4] = Selectivity index, ratio of IC50 for african green monkey Vero cells to IC50 for chloroquine-sensitive Plasmodium falciparum D6; format: toxicity, cell-based; conditions: Vero cells versus Plasmodium falciparum D6, read-out: Ratio IC50
[5] = Selectivity index, ratio of IC50 for african green monkey Vero cells to IC50 for chloroquine-resistant Plasmodium falciparum W2; format: toxicity, cell-based; conditions: Vero cells versus Plasmodium falciparum W2, read-out: Ratio IC50
Staphylococcus aureus [6] = test: Antimicrobial activity against methicillin-resistant Staphylococcus aureus ATCC 43300 by CLSI method; format: functional, organism-based
[7] = system: Mycobacterium intracellulare; test: Antimicrobial activity against Mycobacterium intracellulare ATCC 23068 by Franzblau method; format: functional, organism-based
Escherichia coli [8] = test: Antimicrobial activity against Escherichia coli ATCC 35218 by CLSI method; format: functional, organism-based
Pseudomonas aeruginosa = test: Antimicrobial activity against Pseudomonas aeruginosa ATCC 27853 by CLSI method; format: functional, organism-based
Procedure, shortened: (§1)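 Antibacterial testing used CLSI/NCCLS broth dilution for aerobically growing bacteria, with 20 as the highest test concentration.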

Aspergillus fumigatus = test: Antifungal activity against Aspergillus fumigatus; format: functional, organism-based
Procedure, shortened: (§2)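 Yeasts and A. fumigatus were tested by broth microdilution following the NCCLS antifungal standards. The highest test concentration was 20.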

Cryptococcus neoformans = test: Antifungal activity against Cryptococcus neoformans; format: functional, organism-based; procedure, shortened: as §2
Staphylococcus aureus [9] = test: Antimicrobial activity against methicillin-resistant Staphylococcus aureus ATCC 43300 at 20 ug/ml by CLSI method; format: functional, organism-based
Staphylococcus aureus [10] = test: Bactericidal activity against methicillin-resistant Staphylococcus aureus ATCC 43300 at 20 ug/ml by CLSI method; format: functional, organism-based
Procedure, shortened: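 MBC is the lowest concentration that kills the organism. 20 was the highest concentration tested.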

[11] = system: Mycobacterium intracellulare; test: Antimicrobial activity against Mycobacterium intracellulare ATCC 23068 at 20 ug/ml by Franzblau method; format: functional, organism-based
[12] = system: Mycobacterium intracellulare; test: Bactericidal activity against Mycobacterium intracellulare ATCC 23068 at 20 ug/ml by Franzblau method; format: functional, organism-based
Escherichia coli [13] = test: Antimicrobial activity against Escherichia coli ATCC 35218 at 20 ug/ml by CLSI method; format: functional, organism-based; procedure, shortened: as §1
Escherichia coli [14] = test: Bactericidal activity against Escherichia coli ATCC 35218 at 20 ug/ml by CLSI method; format: functional, organism-based; procedure, shortened: as §1
Candida albicans [15] = test: Antifungal activity against Candida albicans at 20 ug/ml; format: functional, organism-based
Procedure, shortened: (§3)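 Broth dilution antifungal testing followed the NCCLS reference method for yeasts, with 20 as the highest test concentration. MIC was the lowest concentration with no detectable growth. MFC was the lowest concentration killing the organism.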

Candida albicans [16] = test: Fungicidal activity against Candida albicans at 20 ug/ml; format: functional, organism-based; procedure, shortened: as §3
Plasmodium berghei [17] = test: Antimalarial activity against Plasmodium berghei blood-schizont in mouse malaria model assessed as elimination of parasitemia at 100 mg/kg, po for 4 days for 4 days measured after 7 days; format: functional, organism-based; parameters: dose 100 mg/kg
Procedure, shortened: (§4)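 P. berghei-infected mice, 6 per group, received compound orally once daily for 4 days at 10, 25, 50 or 100 mg/kg/day. "Active" meant all treated animals were parasitaemia-negative up to D+7. "Curative" meant complete parasite elimination with survival to D+60. Outcomes were recorded as cured/total.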

Plasmodium berghei [18] = test: Antimalarial activity against Plasmodium berghei blood-schizont in mouse malaria model assessed as elimination of parasitemia at 100 mg/kg, po for 4 days for 4 days measured after 4 days; format: functional, organism-based; parameters: dose 100 mg/kg
Staphylococcus aureus [19] = test: Antimicrobial activity against Staphylococcus aureus ATCC 29213 by CLSI method; format: functional, organism-based
Plasmodium berghei [20] = test: Antimalarial activity against Plasmodium berghei blood-schizont in mouse malaria model assessed as disease curative activity at 100 mg/kg, po after 60 days; format: functional; procedure, shortened: as §4
Plasmodium berghei [21] = test: Antimalarial activity against Plasmodium berghei blood-schizont in mouse malaria model assessed as elimination of parasitemia at 25 mg/kg, po for 4 days for 4 days measured after 7 days; format: functional, organism-based; parameters: dose 25 mg/kg; procedure, shortened: as §4
Plasmodium berghei [22] = test: Antimalarial activity against Plasmodium berghei blood-schizont in mouse malaria model assessed as elimination of parasitemia at 50 mg/kg, po for 4 days for 4 days measured after 7 days; format: functional, organism-based; parameters: dose 50 mg/kg; procedure, shortened: as §4
Plasmodium berghei [23] = test: Antimalarial activity against Plasmodium berghei blood-schizont in mouse malaria model assessed as elimination of parasitemia at 10 mg/kg, po for 4 days for 4 days measured after 7 days; format: functional, organism-based; parameters: dose 10 mg/kg; procedure, shortened: as §4

Row | SMILES | IC50 (Plasmodium falciparum [1]) [µg/mL] | IC50 (Plasmodium falciparum [2]) [µg/mL] | IC50 (Vero) | IC50 [3] [µM] | IC50 (Leishmania donovani) | IC90 (Leishmania donovani) | selectivity ratio [4] | selectivity ratio [5] | Activity (Staphylococcus aureus [6]) | Activity [7] | IC50 (Escherichia coli [8]) [µg/mL] | Activity (Pseudomonas aeruginosa) | Activity (Aspergillus fumigatus) | IC50 (Cryptococcus neoformans) [µg/mL] | MFC (Cryptococcus neoformans) [µg/mL] | MIC (Cryptococcus neoformans) [µg/mL] | Activity (Staphylococcus aureus [9]) | Activity (Staphylococcus aureus [10]) | Activity (Candida albicans [15]) | Activity (Candida albicans [16]) | further results
1 | COc1cc(NC(C)CCCNC(=O)C[C@H](NC(=O)[C@@H](N)CCCNC(=N)N)C(=O)O)c2nc(C(C)(C)C)ccc2c1 (some centres not stated) | 3.3 (≈ 5.62 µM) | 2.8 (≈ 4.77 µM) | Non-toxic | 115 | Not Active | inactive | > 7.2 | > 8.5 | inactive | inactive | 15 (≈ 25.6 µM) | inactive | inactive | 15 (≈ 25.6 µM) | 20 (≈ 34.1 µM) | 20 (≈ 34.1 µM) | inactive | inactive | inactive | inactive | Activity [11]: inactive; Activity [12]: inactive; Activity (Escherichia coli [13]): inactive; Activity (Escherichia coli [14]): inactive
2 | COc1cc(NC(C)CCCNC(=O)[C@@H](CCCCN)NC(=O)[C@H](N)CCCCN)c2nc(C(C)(C)C)ccc2c1 (some centres not stated) | 4.76 (≈ 8.32 µM) | 2.8 (≈ 4.9 µM) | Non-toxic | > 1000 | Not Active | inactive | > 5 | > 8.5 | inactive | inactive | – | inactive | inactive | 6.5 (≈ 11.4 µM) | 10 (≈ 17.5 µM) | 10 (≈ 17.5 µM) | – | – | inactive | inactive | Activity (Plasmodium berghei [17]): inactive; Activity (Plasmodium berghei [18]): inactive; Activity (Staphylococcus aureus [19]): inactive; Activity (Escherichia coli [8]): inactive
3 | COc1cc(NC(C)CCCNC(=O)C[C@H](NC(=O)[C@@H](N)CCCCN)C(=O)O)c2nc(C(C)(C)C)ccc2c1 (some centres not stated) | 3.8 (≈ 6.8 µM) | 2.8 (≈ 5.01 µM) | Non-toxic | 131 | – | – | > 6.2 | > 8.5 | inactive | inactive | 15 (≈ 26.8 µM) | inactive | inactive | 3.5 (≈ 6.26 µM) | 5 (≈ 8.95 µM) | 5 (≈ 8.95 µM) | inactive | inactive | inactive | inactive | IC90 (Leishmania donovani; Leishmania donovani): 31 µg/mL (≈ 55.5 µM); IC50 (Leishmania donovani; Leishmania donovani, read-out: IC50): 9.4 µg/mL (≈ 16.8 µM); MIC (Escherichia coli [8]): 20 µg/mL (≈ 35.8 µM); Activity [11]: inactive; Activity [12]: inactive; Activity (Escherichia coli [14]): inactive
4 | COc1cc(NC(C)CCCNC(=O)[C@H](CCCCN)NC(=O)[C@@H](N)CCCCN)c2ncccc2c1 (some centres not stated) | 2 (≈ 3.88 µM) | 2.8 (≈ 5.43 µM) | Non-toxic | 618 | Not Active | inactive | > 11.9 | > 8.5 | inactive | inactive | – | inactive | inactive | 7 (≈ 13.6 µM) | 20 (≈ 38.8 µM) | 10 (≈ 19.4 µM) | – | – | inactive | inactive | Activity (Plasmodium berghei [20]): 100%; Activity (Plasmodium berghei [21]): Active; Activity (Plasmodium berghei [22]): Active; Activity (Plasmodium berghei [23]): Active; Activity (Staphylococcus aureus [19]): inactive; Activity (Escherichia coli [8]): inactive
